Measurements published in ChEMBL document CHEMBL2321773, “Colloidal aggregation causes inhibition of G protein-coupled receptors” (J Med Chem, 2013).
pIC50: −log10 of the molar value. Active and inactive are the calls of the source. No cut-off for these calls is given here.

Columns and labels:
Vasopressin V2 receptor [1] = target: T1, Vasopressin V2 receptor (Homo sapiens, UniProt P30518); test: Inhibition of vasopressin V2 receptor (unknown origin) assessed as change in intracellular calcium levels incubated with compound treated with Tween-80 by fluorometric analysis; type: functional, cell-based
T1 sequence (P30518 whole entry): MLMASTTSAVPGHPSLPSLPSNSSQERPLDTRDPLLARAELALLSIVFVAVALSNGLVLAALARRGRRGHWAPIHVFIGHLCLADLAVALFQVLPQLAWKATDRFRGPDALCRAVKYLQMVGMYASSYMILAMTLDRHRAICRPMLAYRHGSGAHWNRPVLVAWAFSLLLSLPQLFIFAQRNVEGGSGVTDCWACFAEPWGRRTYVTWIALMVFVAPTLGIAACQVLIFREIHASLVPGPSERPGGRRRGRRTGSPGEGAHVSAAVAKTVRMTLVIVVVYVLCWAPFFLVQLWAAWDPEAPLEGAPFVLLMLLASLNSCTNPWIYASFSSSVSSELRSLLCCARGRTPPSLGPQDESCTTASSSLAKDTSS

Vasopressin V2 receptor [2] = target: T1, Vasopressin V2 receptor; test: Inhibition of vasopressin V2 receptor (unknown origin) assessed as change in intracellular calcium levels treated with centrifuged compound solution by fluorometric analysis; type: functional, cell-based
Vasopressin V2 receptor [3] = target: T1, Vasopressin V2 receptor; test: Inhibition of vasopressin-stimulated vasopressin V2 receptor in human HTLA cells pre-incubated for 20 mins with Tween-80-treated compound solution measured on day 4 by beta arrestin-recruitment mediated luciferase reporter gene assay; type: cell-based
Summary of the method: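 Transfected HTLA β-arrestin/tTA-luciferase reporter cells were kept serum-free on day 3 and given compound (0.001 nM–100 μM final, pH 7.4 HEPES-HBSS buffer) for 20 min. They were then stimulated with 1 μM vasopressin overnight at 37 °C. Media was removed before day-4 luciferase read; normalized to vehicle/reference, sigmoidal regression.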

Vasopressin V2 receptor [4] = target: T1, Vasopressin V2 receptor; test: Inhibition of vasopressin-stimulated vasopressin V2 receptor in human HTLA cells pre-incubated for 20 mins with centrifuged compound solution measured on day 4 by beta arrestin-recruitment mediated luciferase reporter gene assay
Vasopressin V2 receptor [5] = target: T1, Vasopressin V2 receptor; test: Inhibition of vasopressin-stimulated vasopressin V2 receptor in human HTLA cells pre-incubated for 20 mins measured on day 4 by beta arrestin-recruitment mediated luciferase reporter gene assay; type: cell-based
[6] = target: T2, C-C chemokine receptor type 4 (Homo sapiens, UniProt P51679); test: Inhibition of CCL22-stimulated CCR4 in human HTLA cells pre-incubated for 20 mins with Tween-80-treated compound solution measured on day 4 by beta arrestin-recruitment mediated luciferase reporter gene assay
T2 sequence (P51679 whole entry): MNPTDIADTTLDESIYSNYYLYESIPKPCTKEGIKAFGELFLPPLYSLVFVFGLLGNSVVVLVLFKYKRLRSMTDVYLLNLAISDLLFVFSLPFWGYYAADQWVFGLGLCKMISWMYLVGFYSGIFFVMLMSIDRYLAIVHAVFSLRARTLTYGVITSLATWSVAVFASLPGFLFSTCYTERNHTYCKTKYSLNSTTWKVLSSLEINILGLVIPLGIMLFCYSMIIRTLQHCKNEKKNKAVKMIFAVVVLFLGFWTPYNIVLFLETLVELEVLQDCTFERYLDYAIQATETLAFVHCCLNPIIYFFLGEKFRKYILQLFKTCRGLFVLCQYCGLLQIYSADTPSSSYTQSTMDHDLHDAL

[7] = target: T2, C-C chemokine receptor type 4; test: (§1) Inhibition of CCL22-stimulated CCR4 in human HTLA cells pre-incubated for 20 mins with centrifuged compound solution measured on day 4 by beta arrestin-recruitment mediated luciferase reporter gene assay; type: cell-based
Summary of the method: (§2)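 HTLA cells (stable β-arrestin2-TEV protease fusion, tTA-dependent firefly luciferase) transfected by CaPO4 with receptor-V2-tTA construct; next day plated 20 000 cells/well in 1% dialyzed FBS; day 3 serum-free DMEM; compound 0.001 nM–100 μM final in HBSS/20 mM HEPES pH 7.4 for 20 min, then 1 μM agonist overnight, 37 °C; day 4 luminescence after Bright-Glo 30 min; normalized to vehicle and reference; sigmoidal fit.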

[8] = target: T2, C-C chemokine receptor type 4; test: Inhibition of CCL22-stimulated CCR4 in human HTLA cells pre-incubated for 20 mins measured on day 4 by beta arrestin-recruitment mediated luciferase reporter gene assay
[9] = Inhibition of AmpC beta lactamase (unknown origin) at 10 uM incubated for 5 mins in presence of vasopressin
Summary of the method: (§3)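 AmpC β-lactamase (1 nM) in 50 mM potassium phosphate pH 7.0 at room temperature; compound at 10 μM final from 10 mM DMSO stock, with or without 5 min preincubation with 1 μM vasopressin; enzyme incubated with sample 5 min, reaction started with 69 μM CENTA; absorbance change at 405 nm followed 2.5 min; quadruplicate.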

[10] = Inhibition of AmpC beta lactamase (unknown origin) at 10 uM incubated for 5 mins; summary of the method: as §3
[11] = target: T3, C-C chemokine receptor type 4 (Homo sapiens) (UniProt P51679); test: as §1; type: cell-based; summary of the method: as §2
T3 sequence (whole entry): T2 sequence (P51679 whole entry)

[12] = target: T4, C-X-C chemokine receptor type 1 (Homo sapiens) (UniProt P25024); test: Inhibition of CX3CL1-stimulated CX3CR1 in human HTLA cells pre-incubated for 20 mins with centrifuged compound solution measured on day 4 by beta arrestin-recruitment mediated luciferase reporter gene assay
T4 sequence (whole entry): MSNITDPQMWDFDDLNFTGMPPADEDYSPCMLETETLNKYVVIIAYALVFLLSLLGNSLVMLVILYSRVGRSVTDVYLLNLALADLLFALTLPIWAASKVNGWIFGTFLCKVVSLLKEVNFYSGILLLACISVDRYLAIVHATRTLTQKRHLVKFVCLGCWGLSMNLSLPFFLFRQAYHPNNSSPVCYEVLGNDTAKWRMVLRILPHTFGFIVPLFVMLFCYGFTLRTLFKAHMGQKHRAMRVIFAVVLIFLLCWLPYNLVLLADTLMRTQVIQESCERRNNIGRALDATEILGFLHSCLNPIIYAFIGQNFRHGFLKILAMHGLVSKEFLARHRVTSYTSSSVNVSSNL

[13] = target: T2, C-C chemokine receptor type 4; test: Inverse agonist activity at CCR4 in human HTLA cells assessed as depression of basal activity incubated for 20 mins by beta arrestin-recruitment mediated luciferase reporter gene assay in absence of CCL22; type: cell-based
Summary of the method: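 β-Arrestin recruitment luciferase reporter in transfected HTLA cells without CCL22 agonist. Compounds ranged 0.001 nM to 100 μM final in HBSS/HEPES pH 7.4 buffer, with 20 min exposure in serum-free DMEM. Luminescence read on day 4.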

Cruzipain [14] = target: T5, Cruzipain (Trypanosoma cruzi, UniProt P25779); test: Inhibition of Trypanosoma cruzi cruzaine using Z-Phe-Arg-aminomethylcoumarin as substrate incubated for 5 mins by spectrofluorimetric analysis in absence of Tween-80
T5 sequence (P25779 whole entry): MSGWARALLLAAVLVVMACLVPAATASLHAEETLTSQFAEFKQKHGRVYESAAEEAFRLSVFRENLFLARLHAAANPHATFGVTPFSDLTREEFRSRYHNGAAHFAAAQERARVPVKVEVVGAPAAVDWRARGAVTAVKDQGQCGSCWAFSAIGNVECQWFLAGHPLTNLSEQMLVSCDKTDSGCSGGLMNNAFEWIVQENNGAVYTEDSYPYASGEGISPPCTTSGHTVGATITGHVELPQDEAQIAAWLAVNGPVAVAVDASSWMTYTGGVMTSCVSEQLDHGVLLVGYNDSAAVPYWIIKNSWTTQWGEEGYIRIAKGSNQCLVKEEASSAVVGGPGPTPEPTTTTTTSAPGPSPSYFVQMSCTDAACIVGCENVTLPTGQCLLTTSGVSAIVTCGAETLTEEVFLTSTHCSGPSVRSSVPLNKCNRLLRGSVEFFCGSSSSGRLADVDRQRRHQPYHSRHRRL
Summary of the method: (§4)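 Cruzain at 0.4 nM final in 0.1 M sodium acetate pH 5.5 with 5 mM DTT and 1% DMSO. Compound preincubated with enzyme for 5 min, then 2.5 μM Z-FR-AMC added. Fluorescence increase (ex 355/em 460 nm) monitored for 5 min. Duplicate wells, two separate experiments. IC50 from variable-slope sigmoidal fit.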

Cruzipain [15] = target: T5, Cruzipain; test: Inhibition of Trypanosoma cruzi cruzaine using Z-Phe-Arg-aminomethylcoumarin as substrate incubated for 5 mins by spectrofluorimetric analysis in presence of Tween-80; summary of the method: as §4
[16] = Inhibition of AmpC beta lactamase (unknown origin) incubated for 5 mins by UV-Vis spectrophotometric analysis in presence of Triton X-100
[17] = Inhibition of AmpC beta lactamase (unknown origin) incubated for 5 mins by UV-Vis spectrophotometric analysis in absence of Triton X-100

| Structure (SMILES) | inhibition (Vasopressin V2 receptor [1]) | inhibition (Vasopressin V2 receptor [2]) | inhibition [11] | inhibition [12] | pIC50 (Cruzipain [14]) | pIC50 (Cruzipain [15]) | pIC50 [16] | pIC50 [17] | also measured |
| --- | --- | --- | --- | --- | --- | --- | --- | --- | --- |
| CCC(C)n1ncn(-c2ccc(N3CCN(c4ccc(OCC5COC(Cn6cncn6)(c6ccc(Cl)cc6Cl)O5)cc4)CC3)cc2)c1=O (stereo not drawn) [ITRACONAZOLE] | Active | Active |  |  |  |  |  |  | pIC50 (Vasopressin V2 receptor [3]): 5.20; pIC50 (Vasopressin V2 receptor [4]): 4.92; pIC50 (Vasopressin V2 receptor [5]): 6.10; pIC50 [6]: 4.90; pIC50 [7]: 5.14; pIC50 [8]: 6.30 |
| O=C1OC(c2cc(I)c(O)c(I)c2)(c2c(I)cc(O)cc2I)c2ccccc21 (stereo not drawn) | Active | Active | inactive | inactive |  |  |  |  | inhibition [9]: 7%; inhibition [10]: 77% |
| Clc1ccccc1C(c1ccccc1)(c1ccccc1)n1ccnc1 [CLOTRIMAZOLE] | Active | Active | inactive |  |  |  |  |  | pIC50 [13]: 5.80; inhibition (Vasopressin V2 receptor [3]): inactive |
| O=c1c(-c2ccc(O)cc2)coc2cc(O)cc(O)c12 [GENISTEIN] |  |  |  |  | 4.08 | < 3.40 | < 4.00 | 4.78 |  |
| O=c1cc(-c2ccc(O)c(O)c2)oc2cc(O)cc(O)c12 [LUTEOLIN] |  |  |  |  | 4.56 | 3.81 | < 4.00 | 4.66 |  |
| O=c1c(O)c(-c2ccc(O)c(O)c2)oc2cc(O)cc(O)c12 |  |  |  | inactive |  |  |  |  |  |
